Bioassay records (PubChem)
NS3 helicase inh – inhibitors of HCV NS3 helicase, primary screen, biochemical, Cy5 molecular beacon fluorescence. Hepatitis C virus NS3 helicase. NS3 helicase DNA unwinding. inhibition, % at 10.9 µM. 290,000 tested, 0.56% active;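 active = inhibition above the mean of all tested compounds plus 3 SD, set per campaign, cut at about 35% in these data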
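test system = hepatitis C virus NS3 helicase domain fragment enzyme | reagent = annealed dual-labelled DNA beacon duplex, ATP-started | times = 1 h at 25 °C | detection = Cy5 fluorescence, 0 and 60 min reads | read-out basis = percent inhibition from t60/t0 fluorescence ratio | control set = DMSO and thioflavine S | replication = one well per compound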
HCV core dimer – inhibitors of HCV core protein dimerization, primary screen, biochemical, TR-FRET, high-throughput. inhibition, % at 5 µM. TR-FRET GST/Flag-core106 dimerization, 1536-well. 300,000 tested, 0.33% active. AID 1899, 2009;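 active = inhibition above the mean of all tested compounds plus 3 SD, set per screening campaign, cut at about 45% in these data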
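Assay system: GST-tagged and Flag-tagged HCV core protein residues 1-106 / Times: compound-protein-antibody incubation 4 h at 22.5 °C / Signal: time-resolved FRET, ex 340 nm, em 617 and 671 nm / Evaluation: % inhibition based on acceptor/donor emission ratio / Benchmarks: wells lacking GST-core106 and wells with excess unlabelled core106 / Repeats: singlicate, one well per compound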
TAAR1 antag – human TAAR1 antagonists, primary screen, Fluo-8 calcium fluorescence, CHO RD-HGA16 cells | Trace amine-associated receptor 1 (Homo sapiens), Q96RJ0 | antagonist | inhibition, % at 3 µM | 360,000 tested, 1.5% active | AID 624466, 2012;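 active = inhibition above a per-plate cutoff, the mean inhibition of test compounds on that plate plus 3 SD, cut at about 49% in these data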
Target sequence (Q96RJ0 whole entry, looked up): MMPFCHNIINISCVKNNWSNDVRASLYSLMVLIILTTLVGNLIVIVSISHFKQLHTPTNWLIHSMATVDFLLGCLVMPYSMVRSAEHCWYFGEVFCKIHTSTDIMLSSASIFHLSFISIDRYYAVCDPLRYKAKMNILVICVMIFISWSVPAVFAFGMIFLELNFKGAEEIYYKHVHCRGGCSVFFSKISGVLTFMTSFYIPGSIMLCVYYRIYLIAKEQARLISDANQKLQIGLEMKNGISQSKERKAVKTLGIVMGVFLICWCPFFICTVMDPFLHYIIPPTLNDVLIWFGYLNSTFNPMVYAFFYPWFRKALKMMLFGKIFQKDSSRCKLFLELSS
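Assay system: CHO-derived RD-HGA16 cells stably expressing human TAAR1 plus Gα16. Timing: 140 s kinetic read after compound, 140 s after agonist. Technique: kinetic Fluo-8 calcium fluorescence measurement. Measure: % inhibition of agonist calcium response.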
TAAR1 ag – human TAAR1 agonists, primary screen, Fluo-8 calcium fluorescence, CHO RD-HGA16 cells | vehicle wells 0%, saturating PEA agonist 100% | activation, % at 3 µM | 360,000 tested, 0.99% active | AID 624467, 2012;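 active = activation above the mean activation of all test compounds in the run plus 3 SD, cut at about 38% in these data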
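System: CHO-derived RD-HGA16 cells with stable Gα16 and human TAAR1. Times: 17-24 h plating, Fluo-8 75 min 37 °C, 30 min RT. Measured by: calcium-sensitive Fluo-8 signal, excitation 470-495, emission 515-575 nm. Read-out basis: % activation relative to PEA EC100 response. Control set: DMSO and PEA EC100. Repeats: no replicates (n 1).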
rCAG RNA binder – binders of r(CAG) RNA repeats, primary screen, biochemical, fluorescence. inhibition, % at 3 µM. r(CAG) RNA repeat, TO-PRO-1 dye displacement fluorescence. AID 651821, 2012. 370,000 tested, 1.3% active;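 active = inhibition above the plate cutoff, the mean of all test compounds on that plate plus 3 SD, cut at about 35% in these data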;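 also: higher means more dye released from RNA so lower well fluorescence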
Numbers stand for hits; - = inactive; . = no result given. Most compounds without a hit are left out; they make up all but 3.7% or so of the library.

SMILES	NS3 helicase inh	HCV core dimer	TAAR1 antag	TAAR1 ag	rCAG RNA binder
CCOC(=O)c1cnn(-c2nc(SC)nc3sc4c(c23)CCC4)c1N	-	80	-	-	-
CCN(CC)S(=O)(=O)c1ccc(/C=C/C(=O)Nc2ccc(Br)cc2F)cc1	-	-	53.1	-	-
COc1ccc(/C=N/NC(=O)c2nc(Cl)c(Cl)c(N)c2Cl)cc1COc1ccc(F)cc1F	-	53	-	-	-
CC(=O)N1CCCN(S(=O)(=O)c2ccc3c(c2)n(C)c(=O)c(=O)n3C)CC1	.	.	.	.	-
CCc1ccc(N2C=C(C(=O)OC)C(c3ccc(OC)cc3)C(C#N)=C2N)cc1 (stereo not drawn)	.	.	59.1	-	-
CCOC(=O)N1CCN(C(=O)C2CCN(C(=O)c3ccccc3C)CC2)CC1	.	.	-	65.5	-
COC(=O)[C@]12CCCCC=C1N(Cc1ccccc1)C(=O)[C@H](CC(=O)N1CCCC1)C2	.	.	55.7	-	-
Cc1ccc(C(=O)C2CCN(CC(=O)N3CCOCC3)CC2)cc1	.	.	.	.	-
CCCCc1nc2sc3c(SCC(=O)NCc4ccco4)ncnc3c2c2c1CCC2	-	105	-	-	-
O=C(Nc1ccccc1Cl)c1ccccc1CC(O)(c1ccccc1)c1ccccc1	.	.	54	-	-
CCc1cc2c(=O)n(Cc3ccco3)c(SCC(=O)NCC3CCCO3)nc2s1 (stereo not drawn)	-	-	-	-	-
CCCOc1cc(N(CC)CC)ccc1/C=C(/C#N)c1nc2ccc(C)cc2[nH]1	-	-	76.8	41.2	-
COC(=O)[C@]12C[C@H](CC(=O)NCc3ccc(C)o3)C(=O)N(Cc3cccc4ccccc34)C1=C[C@H](C1CCCC1)O[C@@H]2C	.	.	.	.	-
Brc1cccc(Cn2ccc3ccc(-c4ccc5ccn(Cc6cccc(Br)c6)c5c4)cc32)c1	.	.	.	.	-
C=CCOC(=O)N[C@H](c1cccc(OC)c1)[C@H](C)/C=C/CC(=O)OC	.	.	.	.	-
Oc1ccc(C2C[C@H]3CC[C@@H]2C3)cc1O (stereo partly drawn)	-	-	-	-	-
Fc1ccc2[nH]c3c(N4CCN(c5ccccc5)CC4)ncnc3c2c1	-	-	56.7	-	-
COC(=O)C1=C(C)N(Cc2ccc(Br)cc2)C(=S)NC1c1cccc(Br)c1 (stereo not drawn)	.	.	-	-	-
CC(C)N1CCN(c2ccc(OCC3COC(Cn4cncn4)(c4ccc(Cl)cc4Cl)O3)cc2)CC1 (stereo not drawn)	.	.	61.0	-	-
OC[C@@H]1CN(Cc2ccc(-c3ccccc3)cc2)C[C@H](n2cnc3c(Nc4ccccc4)ncnc32)O1	.	.	51.5	-	-
C/C(=N/NC(=O)c1cccs1)c1cccs1	-	-	-	-	-
O=C(NC1(Cc2ccccc2)CCN(Cc2ccc(-c3ccccc3)cc2)C1=O)c1ccccc1 (stereo not drawn)	.	.	62.1	-	-
Cc1ccc(C(=O)/C=C/c2ccc(-c3ccc(C)cc3)o2)cc1	-	-	-	-	-
CCOC(=O)[C@]12CCCC=C1N(CCCOC)C(=O)[C@@H]2CC(=O)NCc1ccc(OC)c(OC)c1	.	.	.	.	-
COc1cc(/C=C(\C#N)c2nc3ccc(C)cc3[nH]2)cc([N+](=O)[O-])c1O	-	.	-	-	62.6
SMILES	NS3 helicase inh	HCV core dimer	TAAR1 antag	TAAR1 ag	rCAG RNA binder
COc1cc(C2c3[nH]c4ccccc4c3C[C@@H]3C(=O)N(Cc4ccco4)CC(=O)N23)cc(OC)c1OC (stereo partly drawn)	-	-	53	-	-
COc1cc(C2C(C#N)=C(N)Oc3c2ccc2ccccc32)ccc1OCC(=O)Nc1ccccc1C (stereo not drawn)	-	-	-	-	36
O=C(Nc1ccc(Cl)c(Cl)c1)C1=Cc2ccccc2OC1	-	-	60	-	-
CC(=O)c1cccc(NC(=O)COC(=O)c2cccc(N3C(=O)c4ccccc4C3=O)c2)c1	-	-	48.9	-	-
Cc1cc(C(=O)CN2C(=O)CCC2=O)c(C)n1Cc1ccccc1	-	-	-	40.2	-
O=C(Nc1c(-c2ccc(F)cc2)nc2ncccn12)c1ccccc1	.	.	.	.	-
Cc1ccccc1-c1nnc2n1N=C(c1ccc(O)c(O)c1)CS2	.	.	.	.	-
CCOc1ccc(N=Nc2c(=O)[nH]n3c(=O)c4c([nH]c23)CCCC4)cc1	-	-	-	-	-
COc1ccc(NS(=O)(=O)c2ccc(C(=O)N(C)Cc3ccc(C)o3)cc2)cc1	.	.	-	49.4	-
O=S(=O)(c1ccccc1)n1c(CN2CCOCC2)nc2ccccc21	.	.	.	.	-
OC1(c2ccc(OC(F)F)cc2)CSC(=Nc2cccnc2)N1Cc1ccco1 (stereo not drawn)	-	.	57.5	-	-
c1ccc(-c2nnc3sc(C4CCCCC4)nn23)cc1	.	.	.	.	-
COc1ccc(CNC(=O)C(c2ccncc2)N(C(=O)Cc2cccs2)c2cccc(C)c2)cc1 (stereo not drawn)	-	-	-	-	-
Cc1cc(C)c(OCC(=O)Nc2nc3ccccc3[nH]2)c(C)c1	-	-	49.4	42.4	-
CC(C)C(=O)NC(Nc1ccc(S(N)(=O)=O)cc1)C(Cl)(Cl)Cl (stereo not drawn)	-	-	-	-	-
Cc1cc(/C=C(\C#N)c2nc3ccccc3[nH]2)c(C)n1C	-	-	-	-	-
